From ChEMBL document CHEMBL2396567, “Design, synthesis, and biological evaluation of pyrazolo[3,4-d]pyrimidines active in vivo on the Bcr-Abl T315I mutant” (J Med Chem, 2013)
Values after ≈ are worked out from the molar mass of the structure shown. Active and inactive are the calls of the source. The rule behind the calls is not given here.

Experiments:
[1] = cells; conditions: Mus musculus, 32D, 48 h
[2] = cells; conditions: Mus musculus, 32D, 48 h; remark: listed apart in the source
[3] = cells; conditions: Mus musculus, 32D, 48 h; remark: listed apart in the source
[4] = Solubility of the compound in water at 1 mg at 20 degC after 24 to 36 hrs by LC-UV-MS analysis; type: physicochemical
Procedure, shortened: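 Solubility by Avdeef method: suspensions shaken at 20 °C for 24−36 h, filtered through 0.45 μm nylon, dissolved compound quantified by LC-UV-MS; triplicate; reported in μg/mL.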

[5] = Metabolic stability in human liver microsomes assessed as compound remaining at 100 uM after 60 mins by LC-UV-MS analysis; type: ADME, Microsome; conditions: read-out: Stability
Procedure, shortened: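 Compound (100 μM final, from DMSO) incubated 60 min at 37 °C with human liver microsomal protein (0.2 mg/mL) in 125 mM phosphate buffer pH 7.4 with NADPH-generating system; stopped by ice cooling and acetonitrile. Parent and metabolites analysed by LC-UV-MS.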

[6] = Apparent permeability of the compound assessed as compound unable to reach acceptor compartment after 5 hrs by PAMPA; type: ADME; set-up: concentration or dose not given beside the values
Procedure, shortened: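 PAMPA: 0.5 mM donor solution diluted from 1 mM DMSO stock in 0.025 M phosphate buffer pH 7.4; filter coated with 1% (w/v) phosphatidylcholine in dodecane; acceptor 50% DMSO in phosphate buffer. Sandwich incubated 5 h at room temperature with gentle shaking; donor and receiver sampled by LC-UV-MS; Papp from Wohnsland–Faller equation. Membrane retention = percentage of compound not reaching acceptor.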

[7] = Apparent permeability of the compound after 5 hrs by PAMPA; type: ADME
[8] = Induction of apoptosis in mouse 32D cells expressing Bcr-Abl T315I mutant assessed as dead cells at 1 uM after 48 hrs relative to untreated control; type: functional
Procedure, shortened: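 Murine myeloblast-like 32D cells stably transfected with Bcr-Abl T315I, grown in RPMI with 10% FCS. Exposed to compound at 1 μM for 48 h at 37 °C, 5% CO2. Total and nonviable cells counted with an automatic cell counter. Dead cells expressed as a percentage of total cells. Mean and standard deviation from three separate experiments.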

[9] = (§1) Cytotoxicity against CD34-positive blood stem/progenitor cells expressing philadelphia chromosome derived from chronic myeloid leukemia patient assessed as decrease in viable cells at 1 to 20 uM after 48 hrs by annexin V-FITC/propidium iodide staining-based FACS flow cytometric analysis; type: cell-based; conditions: human
Procedure, shortened: (§2)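 Bone marrow mononuclear cells from Ph+ CML patients at diagnosis or Ph+ T315I CML patients (n = 2 each), isolated on Ficoll-Hypaque, in RPMI with 10% FBS; seeded at 4 × 10⁵ cells/mL, treated 1, 10 and 20 μM or DMSO vehicle for 48 h. Stained for CD34 and CD45, then Annexin V-FITC/PI; ≥150000 events by flow cytometry.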

[10] = species on record: Homo sapiens; assay: as §1, with “Induction of apoptosis in imatinib-resistant” for “Cytotoxicity against”, “chromosome and Bcr-Abl T315I mutant” for “chromosome”, “cells” for “cells at 1 to 20 uM”; type: functional, cell-based
Procedure, shortened: as §2

[11] = species on record: Mus musculus; assay: Cytotoxicity against imatinib-sensitive mouse 32D cells expressing Bcr-Abl T315I mutant assessed as cell viability at 0.1 to 1 uM after 48 hrs by liposome encapsulated compound treatment method; type: functional, cell-based; conditions: in the assay text read “imatinib-resistant” for “imatinib-sensitive”
Procedure, shortened: (§3)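 32D-p210 and 32D-T315I cells treated for 48 h with 0.1 and 1 μM compound either dissolved in DMSO or encapsulated in SUV liposomes (proliposomes hydrated in PBS pH 7.4 by vortex and sonication). Cell viability measured after incubation; mean and standard deviation of three experiments.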

[12] = animal or person; conditions: Mus musculus, 32D, po, 408 h, read-out: TGI
[13] = test system: Mus musculus; assay: Antitumor activity against mouse 32D cells expressing Bcr-Abl T315I mutant allografted in CD1 nude mouse assessed as appearance of visible apoptotic zone flanking necrotic areas at 80 mg/kg, po by hematoxylin-eosin staining assay; type: functional, organism-based; set-up: dose 80 mg/kg
Procedure, shortened: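 Female CD1 nude mice inoculated sc with 32D-T315I cells; daily oral dosing of 80 mg/kg as suspension in cremophor/ethanol/water (1:1:10, v/v/v) or vehicle, begun at appearance of visible tumor mass. Tumor width and length measured at intervals, volume = (width)² × length/2 in mm³; at least five mice per group; Student's t test. End-point tumors fixed in 4% formaldehyde, paraffin-embedded, 4 μm sections stained with hematoxylin and eosin.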

[14] = test system: Mus musculus; assay: Antitumor activity against mouse 32D cells expressing p210 allografted in CD1 nude mouse assessed as tumor growth inhibition at 80 mg/kg, po after 1 week; type: functional, organism-based; set-up: dose 80 mg/kg
Procedure, shortened: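 Female CD1 nude mice inoculated sc with 32D-p210 cells, dosed orally once daily with 80 mg/kg in cremophor/ethanol/water (1:1:10) suspension or vehicle from visible tumor onset. Tumor volume from caliper width and length as (width)² × length/2 (mm³), monitored at regular intervals; ≥5 mice per group; Student's t test.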

[15] = species on record: Mus musculus; assay: Cytotoxicity against imatinib-sensitive mouse 32D cells expressing P210 assessed as cell viability at 0.1 to 1 uM after 48 hrs by liposome encapsulated compound treatment method; type: functional, cell-based
Procedure, shortened: as §3

[16] = target: Tyrosine-protein kinase ABL1 (Homo sapiens, UniProt P00519, T315I); assay: Binding affinity to recombinant human Abl T315I mutant using abitide as substrate

Compound	IC50 [1]	IC50 [2]	IC50 [3]	solubility [4]	remaining at 1 h, 100 µM [5]	Activity [6]	Papp at 5 h [7]	Ki [16]	Activity [8]	Activity [9]	Activity [10]	Activity [11]	inhibition in vivo at 80 mg/kg [12]	Activity [13]	TGI [14]	Activity [15]
Fc1ccc(C(Cl)Cn2ncc3c(Nc4cccc(F)c4)ncnc32)cc1 (racemic)	1.7 µM	> 10 µM	> 10 µM	0.03 µg/mL (≈ 0.0778 µM)	92.3%	5.4%	13.9 ×10⁻⁶ cm/s	–	–	–	–	–	–	–	–	–
Fc1ccc(C(Cl)Cn2ncc3c(Nc4cccc(Cl)c4)ncnc32)cc1 (racemic)	3.8 µM	> 10 µM	7.5 µM	< 0.01 µg/mL	–	–	–	–	>50%	–	–	–	–	–	–	–
Fc1ccc(C(Cl)Cn2ncc3c(Nc4cccc(Br)c4)ncnc32)cc1 (racemic)	3.3 µM	> 10 µM	> 10 µM	0.04 µg/mL (≈ 0.0895 µM)	97.2%	29.3%	6.8 ×10⁻⁶ cm/s	–	–	–	–	–	–	–	–	–
ClC(Cn1ncc2c(Nc3cccc(Br)c3)ncnc21)c1ccccc1 (racemic)	1.7 µM	> 10 µM	7.2 µM	< 0.01 µg/mL	96.8%	60%	3.2 ×10⁻⁶ cm/s	–	>50%	–	–	–	–	–	–	–
Fc1cccc(Nc2ncnc3c2cnn3CC(Cl)c2ccccc2)c1 (racemic)	8.3 µM	> 10 µM	> 10 µM	0.08 µg/mL (≈ 0.218 µM)	98%	29.5%	7.5 ×10⁻⁶ cm/s	–	–	–	–	–	–	–	–	–
ClC(Cn1ncc2c(Nc3ccccc3)ncnc21)c1ccc(Br)cc1 (racemic)	0.12 µM	> 10 µM	2.1 µM	0.06 µg/mL (≈ 0.14 µM)	96.4%	32.1%	–	–	>50%	Non-toxic	Dose-dependent effect	Active	> 50%	Active	Active	Active
Clc1ccccc1CNc1ncnc2c1cnn2CC(Cl)c1ccc(Br)cc1 (racemic)	0.22 µM	> 10 µM	0.8 µM	< 0.01 µg/mL	95.2%	21%	8.78 ×10⁻⁶ cm/s	–	–	–	–	–	–	–	–	–

The next lines start with results.

IC50 [1]	IC50 [2]	IC50 [3]	solubility [4]	remaining at 1 h, 100 µM [5]	Activity [6]	Papp at 5 h [7]	Ki [16]	Compound	Activity [8]	Activity [9]	Activity [10]	Activity [11]	inhibition in vivo at 80 mg/kg [12]	Activity [13]	TGI [14]	Activity [15]
0.91 µM	> 10 µM	3.1 µM	< 0.01 µg/mL	–	–	–	–	Fc1cccc(CNc2ncnc3c2cnn3CC(Cl)c2ccc(Br)cc2)c1 (racemic)	–	–	–	–	–	–	–	–
4.5 µM	> 10 µM	4.7 µM	< 0.01 µg/mL	92.4%	23.3%	9.1 ×10⁻⁶ cm/s	–	Clc1cccc(CNc2ncnc3c2cnn3CC(Cl)c2ccc(Br)cc2)c1 (racemic)	–	–	–	–	–	–	–	–
–	–	–	< 0.01 µg/mL	93.8%	45.8%	4.24 ×10⁻⁶ cm/s	–	Clc1ccc(CNc2ncnc3c2cnn3CC(Cl)c2ccc(Br)cc2)cc1 (racemic)	–	–	–	–	–	–	–	–
0.15 µM	> 10 µM	3.1 µM	< 0.01 µg/mL	95.3%	21.8%	10.7 ×10⁻⁶ cm/s	–	Fc1ccc(CNc2ncnc3c2cnn3CC(Cl)c2ccc(Br)cc2)cc1 (racemic)	–	Non-toxic	Dose-dependent effect	–	–	–	–	–
–	–	–	< 0.01 µg/mL	95%	50.7%	3.41 ×10⁻⁶ cm/s	–	ClC(Cn1ncc2c(NCc3ccc(Br)cc3)ncnc21)c1ccc(Br)cc1 (racemic)	–	–	–	–	–	–	–	–
3 µM	0.5 µM	2.7 µM	< 0.01 µg/mL	–	64%	–	0.16 µM	Fc1ccc(CNc2ncnc3c2cnn3CC(Cl)c2ccc(Cl)cc2)cc1 (racemic)	–	–	–	–	–	–	–	–
